Measurements pooled from the literature.
Compare with care: the assays were run in different laboratories.
LRRK2: Leucine-rich repeat serine/threonine-protein kinase 2 (LRRK2, Homo sapiens, UniProt Q5S007)
LRRK2 G2019S: Leucine-rich repeat serine/threonine-protein kinase 2 (LRRK2, Homo sapiens, UniProt Q5S007, G2019S)

Structure (SMILES)	target	read-out	method	concentration	remaining binding [%]
F[C@@H]1CCN(c2nccc(-c3cnn4ncccc34)n2)C1	LRRK2	binding	–	1 µM	100
Cc1nc(C2CCN(C(=O)c3ccc(OC(F)(F)F)cc3N)CC2)c2ncc(N3CCN(C)CC3)cc2n1	LRRK2 G2019S	cell-free assay	competition with immobilised ligand	1 µM	100
CN(C)c1nccc(-c2cnn3ncccc23)n1	LRRK2	binding	–	1 µM	90
O=C(c1ccc(Nc2ncc(Cl)c(-c3cc4ccccc4s3)n2)cc1)N1CCC(N2CCCC2)CC1	LRRK2	binding	competition with immobilised ligand	1 µM	12
N#Cc1ccc(Nc2ccc3[nH]c(=O)[nH]c3c2)c(Cl)c1	LRRK2 G2019S	cell-free assay	competition with immobilised ligand	1 µM	93
CN(c1nccc(-c2cnn3ncccc23)n1)C1CC1	LRRK2	binding	–	1 µM	100
O=C(NCC1CCOCC1)c1n[nH]cc1NC(=O)c1c(F)cccc1F	LRRK2	binding	competition with immobilised ligand	1 µM	76
Cc1cnn2ncc(-c3ccnc(N(C)C)n3)c2c1	LRRK2	binding	–	1 µM	47
COc1ncc2cc3ccccc3nc2c1C#N	LRRK2	cell-free assay	competition with immobilised ligand	5 µM	100
COc1ccnn2ncc(-c3ccnc(N(C)C)n3)c12	LRRK2	binding	–	1 µM	56
CN(C)C(=O)Cn1cc(-c2nc(C3(c4ccc(-c5cnc(N)nc5)cc4)CC3)no2)cn1	LRRK2	cell-free assay	competition with immobilised ligand	1 µM	100
O=C(NCCCN1CCOCC1)c1ccc(Nc2nccc(-c3cc4ccccc4s3)n2)cc1	LRRK2 G2019S	binding	competition with immobilised ligand	1 µM	69
c1cncc(-c2cccc(Nc3nccc(NC4CCCCC4)n3)c2)c1	LRRK2	binding	competition with immobilised ligand	10 µM	49
N[C@@H]1CCN(c2nccc(-c3cnn4ncccc34)n2)C1	LRRK2	binding	–	1 µM	100
CN([C@@H]1CCc2c(CC(=O)O)c3cc(S(C)(=O)=O)ccc3n2C1)S(=O)(=O)c1ccc(F)cc1	LRRK2 G2019S	cell-free assay	competition with immobilised ligand	1 µM	100
C[C@@H](c1ccc(-n2cnc3c(N)ncnc32)cc1)N1CCc2nn(C)c(Cc3ccccc3)c2C1=O	LRRK2 G2019S	binding	competition with immobilised ligand	0.1 µM	92
O=C(c1ccc(Nc2ncc(Cl)c(-c3ccc(Cl)s3)n2)cc1)N1CCC(N2CCCC2)CC1	LRRK2	binding	competition with immobilised ligand	1 µM	3.3
O=C(O)[C@@H]1[C@@H](Cn2nnc3ccccc3c2=O)CC[C@H]1C(=O)c1ccc(OCCC2CCOCC2)cc1	LRRK2	cell-free assay	competition with immobilised ligand	1 µM	100
COc1cnc(Nc2cccc(S(N)(=O)=O)c2)nc1N1CCN(c2ccccc2)C(=O)C1	LRRK2 G2019S	binding	competition with immobilised ligand	1 µM	100
CC(=O)N1CCC(c2ccc(C(=O)NC(=N)N)cc2C(F)(F)F)CC1	LRRK2 G2019S	cell-free assay	competition with immobilised ligand	1 µM	100
C[C@@H]1CCN(c2nccc(-c3cnn4ncccc34)n2)C1	LRRK2 G2019S	binding	–	1 µM	63
Cn1cc(Cl)c2c(Oc3c(F)cc(Nc4cc(Cl)nc(N)n4)cc3F)ccnc21	LRRK2	cell-free assay	competition with immobilised ligand	0.1 µM	75
CNC(=O)[C@@H]1CC[C@@H](n2c(-c3ccc4cnccc4c3)nc3ccc(C(=O)NCc4cccc(C(N)=O)c4)cc32)C1	LRRK2	binding	competition with immobilised ligand	1 µM	100
